Test results as given in ChEMBL document CHEMBL1777792, “Synthesis and evaluation of indole-based new scaffolds for antimicrobial activities--identification of promising candidates” (Bioorg Med Chem Lett, 2011).

Columns and labels:
Escherichia coli [1] = experiment: Antibacterial activity against Escherichia coli harboring ampicillin-resistance gene encoding plasmid at 257 ug/ml after 24 hrs by disc diffusion assay; type: functional; conditions: read-out: DIZ
Summary of the method: (§1)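 Disc diffusion used an E. coli strain carrying a plasmid that encodes an ampicillin-resistance gene. Inhibition zone diameters were recorded and compared against the corresponding solvent controls.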

Candida albicans [2] = experiment: Antifungal activity against Candida albicans in yeast extract-peptone-glucose medium at 257 ug/ml after 48 hrs by disc diffusion assay; type: functional; conditions: read-out: DIZ
Summary of the method: (§2)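 Solid-phase assay on YEPD agar spread with a set number of C. albicans cells. Compound solution and reference solvent spotted onto 0.5 cm discs. Plates incubated at 30 °C, and inhibition zone diameter measured against solvent control.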

Candida albicans [3] = experiment: Antifungal activity against Candida albicans in yeast extract-peptone-glucose medium at 257 ug/ml after 48 hrs by disc diffusion assay in presence of 100 ug/ml of calcofluor white; type: functional
Summary of the method: (§3)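 Disc diffusion on YEPD agar containing a cell-wall-disrupting agent (SDS, Congo red or calcofluor white) and spread with a set number of C. albicans cells. Compound and reference solvent spotted on 0.5 cm discs. Incubated at 30 °C, then inhibition zone diameter measured against solvent.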

Candida albicans [4] = experiment: Antifungal activity against Candida albicans in yeast extract-peptone-glucose medium at 257 ug/ml after 48 hrs by disc diffusion assay in presence of 150 ug/ml of congo red; type: functional; summary of the method: as §3
Candida albicans [5] = experiment: Antifungal activity against Candida albicans in yeast extract-peptone-glucose medium at 257 ug/ml after 48 hrs by disc diffusion assay in presence of 0.01% of sodium dodecylsulphate; type: functional; conditions: read-out: DIZ; summary of the method: as §3
Candida albicans [6] = experiment: Antifungal activity against Candida albicans in yeast extract-peptone-glucose medium at 257 ug/ml after 48 hrs by disc diffusion assay in presence of […]; type: functional; conditions: in the assay text read “20 ug/ml” for “150 ug/ml”
Summary of the method: (§4)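 Tests whether compounds enhance the toxicity of rhodamine 6G, a substrate of the Cdr1p/Cdr2p drug pumps. YEPD agar containing R6G spread with C. albicans. Compound and solvent spotted on 0.5 cm discs, incubated at 30 °C, and zone diameter read relative to solvent control.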

Candida albicans [7] = experiment: Antifungal activity against Candida albicans in synthetic dextrose minimal medium after 48 hrs by ELISA based serial dilution method
Escherichia coli [8] = experiment: Antibacterial activity against Escherichia coli harboring ampicillin-resistance gene encoding plasmid at 600 ug/ml after 24 hrs by disc diffusion assay; type: functional; conditions: read-out: DIZ; summary of the method: as §1
Candida albicans [9] = experiment: Antifungal activity against Candida albicans in yeast extract-peptone-glucose medium at 600 ug/ml after 48 hrs by disc diffusion assay; type: functional; conditions: read-out: DIZ; summary of the method: as §2
Candida albicans [10] = experiment: Antifungal activity against Candida albicans in yeast extract-peptone-glucose medium at 600 ug/ml after 48 hrs by disc diffusion assay in presence of 100 ug/ml of calcofluor white; type: functional; summary of the method: as §3
Candida albicans [11] = experiment: Antifungal activity against Candida albicans in yeast extract-peptone-glucose medium at 600 ug/ml after 48 hrs by disc diffusion assay in presence of 150 ug/ml of congo red; type: functional; summary of the method: as §3
Candida albicans [12] = experiment: Antifungal activity against Candida albicans in yeast extract-peptone-glucose medium at 600 ug/ml after 48 hrs by disc diffusion assay in presence of 0.01% of sodium dodecylsulphate; type: functional; conditions: read-out: DIZ; summary of the method: as §3
Candida albicans [13] = experiment: Antifungal activity against Candida albicans in yeast extract-peptone-glucose medium at 600 ug/ml after 48 hrs by disc diffusion assay in presence of […]; type: functional; conditions: in the assay text read “20 ug/ml” for “150 ug/ml”; summary of the method: as §4
Escherichia coli [14] = experiment: Antibacterial activity against Escherichia coli harboring ampicillin-resistance gene encoding plasmid at 238 ug/ml after 24 hrs by disc diffusion assay; type: functional; conditions: read-out: DIZ; summary of the method: as §1
Candida albicans [15] = experiment: Antifungal activity against Candida albicans in yeast extract-peptone-glucose medium at 238 ug/ml after 48 hrs by disc diffusion assay; type: functional; conditions: read-out: DIZ
Summary of the method: (§5)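 C. albicans cells at a set number were spread on YEPD agar, either plain or containing the cell-wall disruptant named in the line (SDS, Congo red or calcofluor white). Compound solution, or the reference solvent as control, was spotted onto 0.5 cm discs placed on the lawn. Plates were incubated at 30 °C and the inhibition zone diameter was measured.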

Candida albicans [16] = experiment: Antifungal activity against Candida albicans in yeast extract-peptone-glucose medium at 238 ug/ml after 48 hrs by disc diffusion assay in presence of 150 ug/ml of congo red; type: functional; summary of the method: as §5
Candida albicans [17] = experiment: Antifungal activity against Candida albicans in yeast extract-peptone-glucose medium at 238 ug/ml after 48 hrs by disc diffusion assay in presence of 0.01% of sodium dodecylsulphate; type: functional; conditions: read-out: DIZ; summary of the method: as §5
Candida albicans [18] = experiment: Antifungal activity against Candida albicans in yeast extract-peptone-glucose medium at 238 ug/ml after 48 hrs by disc diffusion assay in presence of […]; type: functional
Summary of the method: (§6)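 This is a C. albicans disc diffusion on YEPD agar containing rhodamine 6G, a substrate of the Cdr1p/Cdr2p ATP-dependent efflux pumps, to test for enhanced R6G toxicity. A set number of cells was spread, and 0.5 cm discs were spotted with compound solution or reference solvent. Plates were incubated at 30 °C and the zone diameter was measured.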

Escherichia coli [19] = experiment: Antibacterial activity against Escherichia coli harboring ampicillin-resistance gene encoding plasmid at 187 ug/ml after 24 hrs by disc diffusion assay; type: functional; conditions: read-out: DIZ; summary of the method: as §1
Candida albicans [20] = experiment: Antifungal activity against Candida albicans in yeast extract-peptone-glucose medium at 187 ug/ml after 48 hrs by disc diffusion assay; type: functional; conditions: read-out: DIZ; summary of the method: as §5
Candida albicans [21] = experiment: Antifungal activity against Candida albicans in yeast extract-peptone-glucose medium at 187 ug/ml after 48 hrs by disc diffusion assay in presence of 100 ug/ml of calcofluor white; type: functional; summary of the method: as §5
Candida albicans [22] = experiment: Antifungal activity against Candida albicans in yeast extract-peptone-glucose medium at 187 ug/ml after 48 hrs by disc diffusion assay in presence of 150 ug/ml of congo red; type: functional; summary of the method: as §5
Candida albicans [23] = experiment: Antifungal activity against Candida albicans in yeast extract-peptone-glucose medium at 187 ug/ml after 48 hrs by disc diffusion assay in presence of 0.01% of sodium dodecylsulphate; type: functional; conditions: read-out: DIZ; summary of the method: as §5
Candida albicans [24] = experiment: Antifungal activity against Candida albicans in yeast extract-peptone-glucose medium at 187 ug/ml after 48 hrs by disc diffusion assay in presence of […]; type: functional; summary of the method: as §6
Escherichia coli [25] = experiment: Antibacterial activity against Escherichia coli harboring ampicillin-resistance gene encoding plasmid at 545 ug/ml after 24 hrs by disc diffusion assay; type: functional; conditions: read-out: DIZ; summary of the method: as §1
Candida albicans [26] = experiment: Antifungal activity against Candida albicans in yeast extract-peptone-glucose medium at 545 ug/ml after 48 hrs by disc diffusion assay; type: functional; conditions: read-out: DIZ; summary of the method: as §5
Candida albicans [27] = experiment: Antifungal activity against Candida albicans in yeast extract-peptone-glucose medium at 545 ug/ml after 48 hrs by disc diffusion assay in presence of 100 ug/ml of calcofluor white; type: functional
Summary of the method: (§7)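 C. albicans cells were spread at a set number over YEPD agar containing the additive named in the line. Discs 0.5 cm across were placed on the lawn and spotted with test compound solution or reference solvent. Plates were incubated at 30 °C. The inhibition zone diameter was measured in mm and compared with the solvent-control disc.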

Candida albicans [28] = experiment: Antifungal activity against Candida albicans in yeast extract-peptone-glucose medium at 545 ug/ml after 48 hrs by disc diffusion assay in presence of 150 ug/ml of congo red; type: functional; summary of the method: as §7
Candida albicans [29] = experiment: Antifungal activity against Candida albicans in yeast extract-peptone-glucose medium at 545 ug/ml after 48 hrs by disc diffusion assay in presence of 0.01% of sodium dodecylsulphate; type: functional; conditions: read-out: DIZ; summary of the method: as §5
Candida albicans [30] = experiment: Antifungal activity against Candida albicans in yeast extract-peptone-glucose medium at 545 ug/ml after 48 hrs by disc diffusion assay in presence of 150 ug/ml of rhodamine 6G; type: functional; summary of the method: as §7
Escherichia coli [31] = experiment: Antibacterial activity against Escherichia coli harboring ampicillin-resistance gene encoding plasmid at 357 ug/ml after 24 hrs by disc diffusion assay; type: functional; conditions: read-out: DIZ; summary of the method: as §1
Candida albicans [32] = experiment: Antifungal activity against Candida albicans in yeast extract-peptone-glucose medium at 357 ug/ml after 48 hrs by disc diffusion assay; type: functional; conditions: read-out: DIZ; summary of the method: as §5
Candida albicans [33] = experiment: Antifungal activity against Candida albicans in yeast extract-peptone-glucose medium at 357 ug/ml after 48 hrs by disc diffusion assay in presence of 100 ug/ml of calcofluor white; type: functional; summary of the method: as §5
Candida albicans [34] = experiment: Antifungal activity against Candida albicans in yeast extract-peptone-glucose medium at 357 ug/ml after 48 hrs by disc diffusion assay in presence of 150 ug/ml of congo red; type: functional; summary of the method: as §5

In the case of `O=C(C(=O)N1CCCC1)c1cn(CCCn2cc(C(=O)C(=O)N3CCCC3)c3cc(Br)ccc32)c2ccc(Br)cc12`, the zone of inhibition at 257 µg/mL (Escherichia coli [1]) is reported as 13.5 mm, the zone of inhibition at 257 µg/mL (Candida albicans [2]) is reported as 11.5 mm and the “diameter of the inhibition zone (DIZ)” value (Candida albicans [3]) is reported as 11.5 mm. For the same molecule, the “diameter of the inhibition zone (DIZ)” value (Candida albicans [4]) was 11.5 mm, the zone of inhibition at 257 µg/mL (Candida albicans [5]) was 11.5 mm and the “diameter of the inhibition zone (DIZ)” value (Candida albicans [6]) was 12 mm. The IC50 (Candida albicans [7]) was 29.2 mM.

With `O=C(NCc1ccccc1)C(=O)c1cn(Cc2ccc(Cn3cc(C(=O)C(=O)NCc4ccccc4)c4ccccc43)cc2)c2ccccc12` the zone of inhibition at 600 µg/mL (Escherichia coli [8]) was 9 mm, the zone of inhibition at 600 µg/mL (Candida albicans [9]) was 12.5 mm and the “diameter of the inhibition zone (DIZ)” value (Candida albicans [10]) was 11.5 mm. The “diameter of the inhibition zone (DIZ)” value (Candida albicans [11]) was 10.5 mm, the zone of inhibition at 600 µg/mL (Candida albicans [12]) was 12.5 mm and the “diameter of the inhibition zone (DIZ)” value (Candida albicans [13]) was 11 mm. The IC50 (Candida albicans [7]) was 0.02 mM.

`O=C(C(=O)N1CCCCC1)c1cn(CCCCCCn2cc(C(=O)C(=O)N3CCCCC3)c3ccccc32)c2ccccc12` was tested, and the zone of inhibition at 238 µg/mL (Escherichia coli [14]) was 7.5 mm, the zone of inhibition at 238 µg/mL (Candida albicans [15]) was 6.5 mm and the “diameter of the inhibition zone (DIZ)” value (Candida albicans [16]) was 6 mm. For the same molecule, the zone of inhibition at 238 µg/mL (Candida albicans [17]) was 6.5 mm and the “diameter of the inhibition zone (DIZ)” value (Candida albicans [18]) was 5.5 mm.

In the case of `O=C(C(=O)N1CCCC1)c1cn(Cc2ccc(Cn3cc(C(=O)C(=O)N4CCCC4)c4ccccc43)cc2)c2ccccc12`, the zone of inhibition at 187 µg/mL (Escherichia coli [19]) is reported as 7 mm, the zone of inhibition at 187 µg/mL (Candida albicans [20]) is reported as 7.5 mm and the “diameter of the inhibition zone (DIZ)” value (Candida albicans [21]) is reported as 6.5 mm. For the same molecule, the “diameter of the inhibition zone (DIZ)” value (Candida albicans [22]) was 7 mm, the zone of inhibition at 187 µg/mL (Candida albicans [23]) was 8 mm and the “diameter of the inhibition zone (DIZ)” value (Candida albicans [24]) was 7 mm.

`O=C(C(=O)N1CCCC1)c1cn(CCCCCCn2cc(C(=O)C(=O)N3CCCC3)c3ccccc32)c2ccccc12` was tested, and the zone of inhibition at 545 µg/mL (Escherichia coli [25]) was 11.5 mm, the zone of inhibition at 545 µg/mL (Candida albicans [26]) was 14.5 mm and the “diameter of the inhibition zone (DIZ)” value (Candida albicans [27]) was 11 mm. For the same molecule, the “diameter of the inhibition zone (DIZ)” value (Candida albicans [28]) was 10.5 mm, the zone of inhibition at 545 µg/mL (Candida albicans [29]) was 15.5 mm and the “diameter of the inhibition zone (DIZ)” value (Candida albicans [30]) was 12.5 mm.

`O=C(C(=O)N1CCOCC1)c1cn(CCCCCCn2cc(C(=O)C(=O)N3CCOCC3)c3ccccc32)c2ccccc12` was tested, and the zone of inhibition at 357 µg/mL (Escherichia coli [31]) was 7.5 mm, the zone of inhibition at 357 µg/mL (Candida albicans [32]) was 5.5 mm and the “diameter of the inhibition zone (DIZ)” value (Candida albicans [33]) was 6.5 mm. For the same molecule, the “diameter of the inhibition zone (DIZ)” value (Candida albicans [34]) was 6.5 mm.
